Measured values from ChEMBL document CHEMBL1152866, “Modulation of gene expression via disruption of NF-kappaB signaling by a bacterial small molecule” (Science, 2008).
Activity calls are given as the source filed them.

Tests used:
[1] = tested on: Macrophage; assay: Inhibition of LPS-induced IRF-1 mRNA expression in mouse alveolar macrophages after 90 mins by Northern blot analysis; assay type: functional, cell-based
[2] = tested on: Macrophage; assay: Inhibition of LPS-induced IkappaBalpha expression in C57BL/6 mouse alveolar macrophages measured up to 120 mins by Western blot analysis; assay type: functional, cell-based
[3] = tested on: MEF; assay: Inhibition of TNF-induced IkappaBbeta expression in mouse MEF up to 120 mins by Western blot analysis; assay type: functional, cell-based
[4] = tested on: BMDM; assay: Inhibition of LPS-induced IkappaBalpha expression in mouse BMDM measured up to 120 mins by Western blot analysis; assay type: functional, cell-based
[5] = tested on: MEF; assay: Effect on TNF-induced MCP1 mRNA expression in MEF by Northern blot analysis; assay type: functional, cell-based; conditions: Mus musculus
[6] = tested on: Macrophage; assay: Inhibition of LPS-induced RANTES mRNA expression in mouse alveolar macrophages after 90 mins by Northern blot analysis; assay type: functional, cell-based
[7] = tested on: MEF; assay: Inhibition of TNF-induced RelA expression in mouse MEF up to 120 mins by Western blot analysis; assay type: functional, cell-based
[8] = tested on: MEF; assay: Inhibition of LPS-induced c-jun mRNA expression in MEF after 90 mins by Northern blot analysis; assay type: functional, cell-based; conditions: Mus musculus
[9] = tested on: BMDM; assay: Inhibition of LPS-induced IFNbeta mRNA expression in mouse BMDM up to 3 hrs by Northern blot analysis; assay type: functional, cell-based
[10] = tested on: THP-1; assay: Inhibition of LPS-induced IkappaBalpha expression in human THP1 cells measured up to 120 mins by Western blot analysis; assay type: functional, cell-based
[11] = tested on: MEF; assay: Effect on TNF-induced IkappaBalpha mRNA expression in MEF by Northern blot analysis; assay type: functional, cell-based; conditions: Mus musculus
[12] = target: T1, Inhibitor of nuclear factor kappa-B kinase subunit alpha (Mus musculus) (UniProt Q60680); assay: Inhibition of TNF-induced IkappaBalpha phosphorylation in mouse MEF up to 120 mins by Western blot analysis
T1 sequence (whole entry): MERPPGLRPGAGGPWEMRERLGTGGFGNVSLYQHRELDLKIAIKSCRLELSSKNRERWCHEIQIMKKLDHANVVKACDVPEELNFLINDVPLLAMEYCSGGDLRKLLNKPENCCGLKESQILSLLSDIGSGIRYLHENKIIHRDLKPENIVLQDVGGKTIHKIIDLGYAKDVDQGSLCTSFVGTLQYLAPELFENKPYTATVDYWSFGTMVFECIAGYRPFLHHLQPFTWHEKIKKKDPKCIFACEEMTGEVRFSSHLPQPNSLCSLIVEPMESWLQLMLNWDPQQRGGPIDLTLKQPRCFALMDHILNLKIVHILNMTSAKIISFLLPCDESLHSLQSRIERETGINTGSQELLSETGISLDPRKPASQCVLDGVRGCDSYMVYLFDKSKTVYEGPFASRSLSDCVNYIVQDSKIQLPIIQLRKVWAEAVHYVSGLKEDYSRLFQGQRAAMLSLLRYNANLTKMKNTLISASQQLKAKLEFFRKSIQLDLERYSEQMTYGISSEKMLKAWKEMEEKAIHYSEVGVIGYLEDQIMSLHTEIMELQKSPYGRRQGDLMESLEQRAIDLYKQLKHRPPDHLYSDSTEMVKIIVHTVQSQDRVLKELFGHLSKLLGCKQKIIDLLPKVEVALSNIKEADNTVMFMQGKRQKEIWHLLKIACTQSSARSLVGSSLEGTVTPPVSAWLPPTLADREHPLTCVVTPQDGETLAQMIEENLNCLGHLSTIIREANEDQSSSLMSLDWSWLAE

[13] = species on record: Mus musculus; assay: Suppression of LPS-induced TNF expression in C57BL/6 transgenic mouse bearing TNF-reporter after 2 hrs by luciferase reporter gene assay; assay type: functional, organism-based
Procedure, shortened: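 Animals received an injection of vehicle, LPS, C12, or LPS plus C12. Whole-animal bioluminescence was recorded 2 hours after injection as the read-out of reporter activity.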

[14] = target: T1, Inhibitor of nuclear factor kappa-B kinase subunit alpha (Mus musculus); assay: Inhibition of LPS-induced IkappaBalpha phosphorylation in C57BL/6 mouse alveolar macrophages measured up to 120 mins by Western blot analysis
[15] = species on record: Mus musculus; assay: Effect on IKK activity in LPS-induced mouse BMDM assessed as induction of phosphorylation of CREB treated 2 hrs after LPS challenge measured up to 120 mins by immunoblot analysis
[16] = tested on: BMDM; assay: Inhibition of LPS-induced IRF-1 mRNA expression in mouse BMDM up to 3 hrs by Northern blot analysis; assay type: functional, cell-based
[17] = tested on: Macrophage; assay: Inhibition of LPS-induced TNF mRNA expression in mouse C57BL/6 mouse alveolar macrophages up to 50 uM by Northern blot analysis; assay type: functional, cell-based
[18] = species on record: Mus musculus; assay: Inhibition of IKK activity in LPS-induced mouse BMDM assessed as reduction in phosphorylation of RelA treated 2 hrs after LPS challenge measured up to 120 mins by immunoblot analysis
[19] = species on record: Mus musculus; assay: Inhibition of LPS-induced IKK activity in mouse BMDM assessed as GST-IkappaBalpha phosphorylation after 5 mins by immunoprecipitation kinase assay
[20] = target: T2, Inhibitor of nuclear factor kappa-B kinase subunit alpha (Homo sapiens) (UniProt O15111); assay: Inhibition of TNF-induced IkappaBalpha phosphorylation in human bronchial epithelial cells up to 120 mins by Western blot analysis; assay type: cell-based; conditions: Epithelial cell
T2 sequence (whole entry): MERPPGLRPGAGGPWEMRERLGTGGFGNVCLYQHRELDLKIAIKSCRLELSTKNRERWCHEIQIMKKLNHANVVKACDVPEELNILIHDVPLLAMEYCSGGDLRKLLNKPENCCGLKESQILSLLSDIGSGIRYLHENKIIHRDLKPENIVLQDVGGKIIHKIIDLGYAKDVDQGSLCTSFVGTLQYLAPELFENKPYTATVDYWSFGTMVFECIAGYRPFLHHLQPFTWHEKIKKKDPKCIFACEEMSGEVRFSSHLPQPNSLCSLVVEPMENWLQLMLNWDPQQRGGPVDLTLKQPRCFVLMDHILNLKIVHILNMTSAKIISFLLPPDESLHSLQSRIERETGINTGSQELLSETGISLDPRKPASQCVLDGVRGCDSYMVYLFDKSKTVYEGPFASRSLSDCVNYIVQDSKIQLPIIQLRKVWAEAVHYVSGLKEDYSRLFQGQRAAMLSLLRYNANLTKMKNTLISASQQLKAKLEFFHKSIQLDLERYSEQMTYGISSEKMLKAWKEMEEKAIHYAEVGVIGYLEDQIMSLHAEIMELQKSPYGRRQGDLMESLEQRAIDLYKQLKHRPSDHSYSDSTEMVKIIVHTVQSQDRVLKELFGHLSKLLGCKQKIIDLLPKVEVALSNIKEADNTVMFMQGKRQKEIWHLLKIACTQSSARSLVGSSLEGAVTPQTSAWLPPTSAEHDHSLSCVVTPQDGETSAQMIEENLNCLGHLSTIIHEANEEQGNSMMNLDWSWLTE

[21] = tested on: BMDM; assay: Inhibition of LPS-induced TNF mRNA expression in mouse BMDM up to 3 hrs by Northern blot analysis; assay type: functional, cell-based
[22] = target: T2, Inhibitor of nuclear factor kappa-B kinase subunit alpha (Homo sapiens); assay: Inhibition of IkappaBalpha phosphorylation in human bronchial epithelial cells assessed after 2 hrs by Western blot analysis; assay type: cell-based; conditions: Epithelial cell
Procedure, shortened: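 WI38 lung fibroblasts and bronchial epithelial cells were stimulated for 2 hours. The same Western blot was probed for PARP cleavage, total IκBα and phosphorylated IκBα.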

Measured: Activity

CCCCCCCCCC(=O)CC(=O)N[C@H]1CCOC1=O
active: [1] Dose-dependent effect | [2] | [3] | [4] | [5] | [6] Dose-dependent effect | [7] | [8] Dose-dependent effect | [9] Dose-dependent effect | [10] | [11] | [12] | [13] | [14] | [15] | [16] Dose-dependent effect | [17] | [18] | [19] | [20] | [21] Dose-dependent effect | [22]
